Laboratory results from ChEMBL document CHEMBL1287652, “QSAR modeling, synthesis and bioassay of diverse leukemia RPMI-8226 cell line active agents” (2010).

Assays:
Type in all cases: functional
HL-60(TB) = experiment: Antitumor activity against human HL-60(TB) cells at 10 uM after 48 hrs by sulforhodamine B assay relative to control; conditions: HL-60, 48 h
In short: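 Single-dose NCI screen. Cells were in RPMI-1640 with 5% FBS and 2 mM L-glutamine, plated by doubling time and held 24 h at 37 °C in 5% CO2 before dosing. Exposure was 48 h. Suspension cells were fixed in situ with TCA (final 16%), SRB-stained, and read at 515 nm. Percentage growth was expressed relative to untreated control cells.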

MOLT-4 = experiment: Antitumor activity against human MOLT4 cells at 10 uM after 48 hrs by sulforhodamine B assay relative to control; conditions: MOLT-4, 48 h, values are per cent of control
In short: (§1)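 NCI panel lines were grown in RPMI-1640 with 5% FBS and 2 mM L-glutamine and seeded at 5000–40,000 cells/well according to doubling time. After 24 h at 37 °C, 5% CO2, one dose from a DMSO stock was added for 48 h. Cells were TCA-fixed (10% final adherent, 16% suspension), SRB-stained and read at 515 nm. Percent growth is relative to untreated control.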

EKVX = experiment: Antitumor activity against human EKVX cells at 10 uM after 48 hrs by sulforhodamine B assay relative to control; conditions: values are per cent of control
In short: (§2)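 Single-dose screen in a 55-line panel. Cells in RPMI-1640 with 5% FBS and 2 mM glutamine were preincubated for 24 h, then exposed to compound (DMSO stock diluted in medium) for 48 h at 37 °C with 5% CO2. Cells were fixed with cold TCA, stained with 0.4% SRB in 1% acetic acid, and dye was solubilized in 10 mM Tris base and read at 515 nm. Growth is given as percent of untreated control.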

HOP-62 = experiment: Antitumor activity against human HOP62 cells at 10 uM after 48 hrs by sulforhodamine B assay relative to control; conditions: HOP-62, 48 h, values are per cent of control; in short: as §2
NCI-H226 = experiment: Antitumor activity against human NCI-H226 cells at 10 uM after 48 hrs by sulforhodamine B assay relative to control; conditions: NCI-H226, 48 h, values are per cent of control; in short: as §1
NCI-H460 = experiment: Antitumor activity against human NCI-H460 cells at 10 uM after 48 hrs by sulforhodamine B assay relative to control; conditions: NCI-H460, 48 h, values are per cent of control; in short: as §1
HCT-116 = experiment: Antitumor activity against human HCT116 cells at 10 uM after 48 hrs by sulforhodamine B assay relative to control; conditions: HCT-116, 48 h, values are per cent of control; in short: as §2
HCT-15 = experiment: Antitumor activity against human HCT15 cells at 10 uM after 48 hrs by sulforhodamine B assay relative to control; conditions: HCT-15, 48 h, values are per cent of control; in short: as §2
HT-29 = experiment: Antitumor activity against human HT-29 cells at 10 uM after 48 hrs by sulforhodamine B assay relative to control; conditions: HT-29, 48 h, values are per cent of control; in short: as §2
KM12 = experiment: Antitumor activity against human KM12 cells at 10 uM after 48 hrs by sulforhodamine B assay relative to control; conditions: KM12, 48 h, values are per cent of control; in short: as §2
SW-620 = experiment: Antitumor activity against human SW620 cells at 10 uM after 48 hrs by sulforhodamine B assay relative to control; conditions: SW-620, 48 h, values are per cent of control
In short: (§3)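 NCI panel line grown in RPMI-1640 with 5% FBS and 2 mM L-glutamine, plated at 5000–40,000 cells/well, 24 h preincubation. Single final 10 µM from DMSO stock, 48 h at 37 °C, 5% CO2. TCA fixation (10% adherent, 16% suspension), SRB stain, absorbance 515 nm. Percent growth relative to untreated control.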

SF-268 = experiment: Antitumor activity against human SF268 cells at 10 uM after 48 hrs by sulforhodamine B assay relative to control; conditions: SF-268, 48 h, values are per cent of control; in short: as §1
SF-539 = experiment: Antitumor activity against human SF539 cells at 10 uM after 48 hrs by sulforhodamine B assay relative to control; conditions: SF-539, 48 h, values are per cent of control; in short: as §1
SNB-19 = experiment: Antitumor activity against human SNB19 cells at 10 uM after 48 hrs by sulforhodamine B assay relative to control; conditions: SNB-19, 48 h, values are per cent of control; in short: as §1
SNB-75 = experiment: Antitumor activity against human SNB75 cells at 10 uM after 48 hrs by sulforhodamine B assay relative to control; conditions: SNB-75, 48 h, values are per cent of control; in short: as §1
MDA-MB-435 = experiment: Antitumor activity against human MDA-MB-435 cells at 10 uM after 48 hrs by sulforhodamine B assay relative to control; conditions: MDA-MB-435, 48 h, values are per cent of control; in short: as §2
SK-MEL-2 = experiment: Antitumor activity against human SK-MEL-2 cells at 10 uM after 48 hrs by sulforhodamine B assay relative to control; conditions: SK-MEL-2, 48 h, values are per cent of control; in short: as §1
OVCAR-4 = experiment: Antitumor activity against human OVCAR4 cells at 10 uM after 48 hrs by sulforhodamine B assay relative to control; conditions: OVCAR-4, 48 h, values are per cent of control; in short: as §1
SK-OV-3 = experiment: Antitumor activity against human SKOV3 cells at 10 uM after 48 hrs by sulforhodamine B assay relative to control; conditions: SK-OV-3, 48 h, values are per cent of control; in short: as §1
786-0 = experiment: Antitumor activity against human 786-0 cells at 10 uM after 48 hrs by sulforhodamine B assay relative to control; conditions: 786-0, 48 h, values are per cent of control; in short: as §2
A498 = experiment: Antitumor activity against human A498 cells at 10 uM after 48 hrs by sulforhodamine B assay relative to control; conditions: A498, 48 h, values are per cent of control; in short: as §2
ACHN = experiment: Antitumor activity against human ACHN cells at 10 uM after 48 hrs by sulforhodamine B assay relative to control; conditions: values are per cent of control; in short: as §2
SN12C = experiment: Antitumor activity against human SN12C cells at 10 uM after 48 hrs by sulforhodamine B assay relative to control; conditions: values are per cent of control; in short: as §1
UO-31 = experiment: Antitumor activity against human UO31 cells at 10 uM after 48 hrs by sulforhodamine B assay relative to control; conditions: UO-31, 48 h, values are per cent of control; in short: as §3
DU-145 = experiment: Antitumor activity against human DU145 cells at 10 uM after 48 hrs by sulforhodamine B assay relative to control; conditions: DU-145, 48 h, values are per cent of control; in short: as §2
MDA-MB-231 = experiment: Antitumor activity against human MDA-MB-231 cells at 10 uM after 48 hrs by sulforhodamine B assay relative to control; conditions: MDA-MB-231, 48 h, values are per cent of control; in short: as §2
T47D = experiment: Antitumor activity against human T47D cells at 10 uM after 48 hrs by sulforhodamine B assay relative to control; conditions: values are per cent of control; in short: as §3
MDA-MB-468 = experiment: Antitumor activity against human MDA-MB-468 cells at 10 uM after 48 hrs by sulforhodamine B assay relative to control; conditions: MDA-MB-468, 48 h, values are per cent of control; in short: as §1

## COc1ccc(NC(=O)Nc2ccc(OCCCOc3ccc(NC(=O)Nc4ccc(OC)cc4)cc3)cc2)cc1
HL-60(TB)
  inhibition at 10 µM: 90.4%
MOLT-4
  growth, % of control at 10 µM: 95.5%
EKVX
  growth, % of control at 10 µM: 86.7%
HOP-62
  growth, % of control at 10 µM: 95.7%
NCI-H226
  growth, % of control at 10 µM: 121%
NCI-H460
  growth, % of control at 10 µM: 96.8%
HCT-116
  growth, % of control at 10 µM: 83.3%
HCT-15
  growth, % of control at 10 µM: 118%
HT-29
  growth, % of control at 10 µM: 107%
KM12
  growth, % of control at 10 µM: 117%
SW-620
  growth, % of control at 10 µM: 118%
SF-268
  growth, % of control at 10 µM: 103%
SF-539
  growth, % of control at 10 µM: 86.7%
SNB-19
  growth, % of control at 10 µM: 94.5%
SNB-75
  growth, % of control at 10 µM: 101%
MDA-MB-435
  growth, % of control at 10 µM: 109%
SK-MEL-2
  growth, % of control at 10 µM: 108%
OVCAR-4
  growth, % of control at 10 µM: 109%
SK-OV-3
  growth, % of control at 10 µM: 88.4%
786-0
  growth, % of control at 10 µM: 86.9%
A498
  growth, % of control at 10 µM: 144%
ACHN
  growth, % of control at 10 µM: > 100%
SN12C
  growth, % of control at 10 µM: 87.3%
UO-31
  growth, % of control at 10 µM: 71.4%
DU-145
  growth, % of control at 10 µM: 107%
MDA-MB-231
  growth, % of control at 10 µM: 93.3%
T47D
  growth, % of control at 10 µM: 83.6%
MDA-MB-468
  growth, % of control at 10 µM: 91.1%

## COc1ccc(NC(=O)Nc2ccccc2OCCCOc2ccccc2NC(=O)Nc2ccc(OC)cc2)cc1
HL-60(TB)
  inhibition at 10 µM: 18.8%
MOLT-4
  growth, % of control at 10 µM: -5.8%
EKVX
  growth, % of control at 10 µM: 2.2%
HOP-62
  growth, % of control at 10 µM: 38.5%
NCI-H226
  growth, % of control at 10 µM: 87.1%
NCI-H460
  growth, % of control at 10 µM: 17.7%
HCT-116
  growth, % of control at 10 µM: -36.8%
HCT-15
  growth, % of control at 10 µM: 65.5%
HT-29
  growth, % of control at 10 µM: 54.9%
KM12
  growth, % of control at 10 µM: 23.8%
SW-620
  growth, % of control at 10 µM: 0.7%
SF-268
  growth, % of control at 10 µM: 50.7%
SF-539
  growth, % of control at 10 µM: -29.6%
SNB-19
  growth, % of control at 10 µM: 47.6%
SNB-75
  growth, % of control at 10 µM: -34.8%
MDA-MB-435
  growth, % of control at 10 µM: 41.6%
SK-MEL-2
  growth, % of control at 10 µM: 65.8%
OVCAR-4
  growth, % of control at 10 µM: -67.2%
SK-OV-3
  growth, % of control at 10 µM: 7.9%
786-0
  growth, % of control at 10 µM: -31.5%
A498
  growth, % of control at 10 µM: -9.3%
ACHN
  growth, % of control at 10 µM: 46.3%
SN12C
  growth, % of control at 10 µM: -21.3%
UO-31
  growth, % of control at 10 µM: -20.7%
DU-145
  growth, % of control at 10 µM: 39.4%
MDA-MB-231
  growth, % of control at 10 µM: 34%
T47D
  growth, % of control at 10 µM: 9.2%
MDA-MB-468
  growth, % of control at 10 µM: 22.6%

## O=C(Nc1ccc(Cl)cc1)Nc1ccc(OCCCOc2ccc(NC(=O)Nc3ccc(Cl)cc3)cc2)cc1
HL-60(TB)
  inhibition at 10 µM: 105%
MOLT-4
  growth, % of control at 10 µM: 118%
EKVX
  growth, % of control at 10 µM: 95%
HOP-62
  growth, % of control at 10 µM: 96.2%
NCI-H226
  growth, % of control at 10 µM: 123%
NCI-H460
  growth, % of control at 10 µM: 103%
HCT-116
  growth, % of control at 10 µM: 94.8%
HCT-15
  growth, % of control at 10 µM: 117%
HT-29
  growth, % of control at 10 µM: 114%
KM12
  growth, % of control at 10 µM: 110%
SW-620
  growth, % of control at 10 µM: 104%
SF-268
  growth, % of control at 10 µM: 125%
SF-539
  growth, % of control at 10 µM: 91.8%
SNB-19
  growth, % of control at 10 µM: 108%
SNB-75
  growth, % of control at 10 µM: 92.2%
MDA-MB-435
  growth, % of control at 10 µM: 110%
SK-MEL-2
  growth, % of control at 10 µM: 118%
OVCAR-4
  growth, % of control at 10 µM: 110%
SK-OV-3
  growth, % of control at 10 µM: 122%
786-0
  growth, % of control at 10 µM: 93.7%
A498
  growth, % of control at 10 µM: 107%
ACHN
  growth, % of control at 10 µM: 106%
SN12C
  growth, % of control at 10 µM: 105%
UO-31
  growth, % of control at 10 µM: 68.8%
DU-145
  growth, % of control at 10 µM: 121%
MDA-MB-231
  growth, % of control at 10 µM: 111%
T47D
  growth, % of control at 10 µM: 106%
MDA-MB-468
  growth, % of control at 10 µM: 114%
